# Screening data deposited in PubChem BioAssay by Sanford-Burnham Center for Chemical Genomics.
# Rpn11 inh = Rpn11 (PSMD14) deubiquitinase inhibitors, primary screen, biochemical, fluorescence polarization, uHTS. human 26S proteasome, Ub4-pepOG fluorescence polarization; 20S core pre-blocked with epoxomicin. 26S proteasome non-ATPase regulatory subunit 14 (Homo sapiens), O00487. AID 588493, 2011. 360,000 tested, 0.59% active. inhibition, % at 20 µM;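 active means inhibition at 20 µM, scaled to each plate's controls, above about 33%, limit read from the data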
# MT1-MMP act inh = blockers of MT1-MMP proenzyme processing, primary screen, HT1080 RFP-PRO-GFP cells, GFP/RFP fluorescence. 360,000 tested, 0.061% active. Matrix metalloproteinase-14 (Homo sapiens), P50281. GFP/RFP ratio change, % at 20 µM. GFP/RFP ratio fluorescence, overnight; percent of plate control window, DMSO zero;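 active means GFP/RFP ratio change of at least 30% with cell ATP level not reduced by more than half and red fluorescence within 50% of control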
#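 Material: RFP-PRO-GFP reporter HT1080 cells. Dosing: single-point 20 µM compound, 1% DMSO. Controls: DMSO and RFP-L50D-GFP cell wells. Timing: cells overnight before dosing, compound overnight, 37 °C, 5% CO2. Measure: GFP/RFP fluorescence ratio.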
# DNMT1 inh = human DNMT1 methyltransferase inhibitors, primary screen, biochemical, molecular beacon, fluorescence, HinP1I cleavage, uHTS; inhibition (reported as % activation of signal), % at 10 µM; 360,000 tested, 0.83% active; AID 588458, 2011; in the data active means inhibition above about 50%
# CSN deneddyl inh = inhibitors of CSN-mediated cullin deneddylation, primary screen, biochemical, fluorescence polarization, uHTS | Purified CSN, SCF-Nedd8-OG deneddylation | inhibition, % at 12.5 µM | 360,000 tested, 0.38% active;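 active means pattern-corrected inhibition above about 35%, with an unprinted fluorescence ratio check between 0.5 and 1.5, limit read from the data, passing the limit was not always enough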;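 further: 0% = enzyme with substrate and 100% = substrate without enzyme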
#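 Assay system: Purified human Csn5 enzyme expressed in HEK293T cells | Amount: Enzyme 0.24 nM | Measured by: Fluorescence polarization readout | Medium: Tris/NaCl/DTT buffer, pH 7.5 | Compound dosing: One concentration, 12.5 µM, 0.25% DMSO | Times: 90 min incubation of compound, enzyme and substrate at room temperature | Control set: no-enzyme wells high, enzyme-with-substrate wells low | Read-out: % inhibition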
# SUMO1 PPI mod = modulators of SUMO1 protein-protein interactions, primary screen, biochemical, uHTS. SUMO1 binding to a labelled peptide, TR-FRET, 1 h. inhibition, % at 20 µM. 360,000 tested, 0.33% active; in the data active means inhibition above about 37%
# SKN-1 inh = suppressors of acrylamide-induced Pgst-4::GFP reporter in worms, primary screen, SKN-1 inhibitor project, whole organism, uHTS, GFP/RFP fluorescence ratio, strain VP596 | 360,000 tested, 0.49% active | AID 624304, 2012 | inhibition, % at 21.8 µM | C. elegans VP596 Pgst-4::GFP/RFP ratio, 24 h;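 active means interference check ratio from 0.5 to 1.5 plus GFP to RFP signal ratio inhibition reaching or exceeding a fixed threshold, cut at about 30% in these data, passing the limit was not always enough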
# Rpn11 confirm = Rpn11 (PSMD14) deubiquitinase inhibitors, confirmation, biochemical, fluorescence polarization, single concentration; purified human 26S proteasome, Ub4-pepOG fluorescence polarization; proteasome pretreated with epoxomicin; AID 602318, 2012; 1,900 tested, 29% active; shares compounds with Rpn11 inh; inhibition, % at 20 µM
# MMP-2 counter = MMP-2 enzyme inhibition, confirmation, counter-screen for RPN11 inhibitor project, biochemical, fluorescence, single concentration | shares compounds with Rpn11 inh | recombinant MMP-2, FRET peptide cleavage fluorescence | inhibition, % at 20 µM | 1,900 tested, 4% active | AID 602330, 2012;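 further: human MMP-2 activated beforehand with APMA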
# Target sequence (P08253 whole entry, looked up): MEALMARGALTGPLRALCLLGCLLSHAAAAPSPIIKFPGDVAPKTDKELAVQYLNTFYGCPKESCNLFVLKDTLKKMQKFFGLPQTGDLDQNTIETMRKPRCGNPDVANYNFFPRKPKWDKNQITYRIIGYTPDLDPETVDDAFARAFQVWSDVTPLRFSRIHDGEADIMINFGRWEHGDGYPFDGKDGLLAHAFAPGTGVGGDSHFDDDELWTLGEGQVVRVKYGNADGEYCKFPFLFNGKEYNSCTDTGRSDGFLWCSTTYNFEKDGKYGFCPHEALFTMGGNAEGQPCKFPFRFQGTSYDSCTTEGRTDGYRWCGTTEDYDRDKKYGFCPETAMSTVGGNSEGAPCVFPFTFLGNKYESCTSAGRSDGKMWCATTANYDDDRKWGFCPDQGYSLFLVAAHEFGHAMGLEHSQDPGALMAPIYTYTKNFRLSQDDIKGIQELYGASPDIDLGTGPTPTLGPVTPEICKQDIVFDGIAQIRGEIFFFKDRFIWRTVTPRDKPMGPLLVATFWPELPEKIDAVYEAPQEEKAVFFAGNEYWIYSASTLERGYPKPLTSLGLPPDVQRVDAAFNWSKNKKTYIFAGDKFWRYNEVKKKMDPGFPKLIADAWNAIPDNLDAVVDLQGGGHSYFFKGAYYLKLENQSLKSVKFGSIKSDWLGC
# Thrombin FP = bovine thrombin protease inhibition, confirmation, counter-screen for Rpn11 inhibitor project, biochemical, fluorescence polarization, single concentration | shares compounds with Rpn11 inh | bovine thrombin cleavage of Ub4-pepOG | inhibition, % at 20 µM | 1,900 tested, 13% active;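 active means mean inhibition at least 40% at 20 µM, or signal 3 deviations below plate average, so some actives read negative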;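 further: plate controls were thrombin with DMSO for no effect and buffer wells lacking thrombin for full effect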
# Numbers without * were called inactive; / = not tested or not shown. Shown are actives, neighbours in structure and some others; about 2.3% of the full set was active somewhere. Unless noted, no stated cut-off is given here; in the data, active means inhibition above about 40%; inactive means the rest.
SMILES,Rpn11 inh,MT1-MMP act inh,DNMT1 inh,CSN deneddyl inh,SUMO1 PPI mod,SKN-1 inh,Rpn11 confirm,MMP-2 counter,Thrombin FP
O=C(Nc1ccc(Cl)cc1)Nc1nnc(-c2ccncc2)s1,170*,-9,-16,24,9,3,30,3,-22
O=C(Nc1ccc(F)cc1)C(c1cccc(F)c1)N1CCN(c2cccc(C(F)(F)F)n2)CC1 (stereo not drawn),/,-16,/,2,-1,3,/,/,/
CN1/C(=C\P(=O)(N(C)C)N(C)C)C(C)(C)c2ccccc21,60*,99,3,22,-9,70,33,-18,22
NS(=O)(=O)c1ccc(CCNC(=O)CCc2nc3sc4c(c3c(=O)[nH]2)CCCC4)cc1,41*,0,2,8,5,12,26,-29,16
CCCCc1ccc(-c2csc(/C(C#N)=C\c3ccc(C)o3)n2)cc1,62*,-23,24,38*,-2,8,12,-5,6
Cc1cc(N(C)C)ccc1N=Nc1ccc(N)cc1,48*,13,-22,14,-81,97*,35,5,28
COc1ccc(NC2=Nc3cccc4cccc2c34)cc1,50*,-11,1,19,-17,11,24,-27,10
Cc1cccc(N2CCN(C(=O)CN3C(=O)NC(C)(C)C3=O)CC2)c1C,2,3,0,-4,-3,10,/,/,/
CC1(C(=O)NCc2ccco2)CCN1C(=O)C1(c2ccccc2)CC1 (stereo not drawn),2,0,5,-5,1,3,/,/,/
Cc1cccc(C)c1N1C(=O)c2ccccc2NC(=O)C1C(=O)NCCc1ccccc1F (stereo not drawn),/,-1,/,-4,-1,14,/,/,/
CC(=O)C[C@@H]1SC[C@H](c2ccccc2)N1S(=O)(=O)c1ccc(C)cc1,/,4,/,-7,-1,19,/,/,/
COc1ccc(OC)c(NC(=S)N2CCN(c3ccccn3)CC2)c1,0,7,2,-4,-2,2,/,/,/
CCc1nc2ccc(C(=O)Nc3cccc(NS(C)(=O)=O)c3)cn2c1N(CC)Cc1cccc(Br)c1,8,1,-16,3,-2,3,/,/,/
Cn1c(=O)c2ncn(CC(=O)Nc3ccc4c5c(cccc35)CC4)c2n(C)c1=O,52*,-21,-8,0,-6,42*,34,-12,19
CCOC(=O)N1CCN(CCC(=O)Nc2ccc(C)c(Br)c2)CC1,0,3,-1,-4,3,0,/,/,/
CCCCOc1nc2ccccc2nc1C(C#N)C(=O)NC1CCCCC1 (stereo not drawn),56*,7,-3,14,-5,24,-3,-23,-5
FC(F)(F)c1ccccc1Cc1c(-c2cccc(Cl)c2)nc2ccc(Cl)cn12,31,-5,0,1,9,6,/,/,/
CN1C(=O)[C@H]2[C@@H](c3ccc(C(F)(F)F)cc3)N[C@]3(CCCN(Cc4ccc(C(F)(F)F)cc4)C3=O)[C@H]2C1=O,-16,5,6,2,-1,13,/,/,/
COc1cc([N+](=O)[O-])cc(/C=N/NC(=O)c2cncc(Br)c2)c1O,60*,-3,-1,12,-28,-10,49*,16,29
Clc1ncccc1-c1nnn(-c2ccccc2)n1,1,3,2,-4,0,26,/,/,/
O=C(Nc1cccc(C(F)(F)F)c1)Nc1nnc([C@@H]2C[C@H](O)[C@@H](CO)O2)s1,5,-16,-2,-1,4,-10,/,/,/
Cn1c(=O)c2cc(NC(=O)Nc3cccnc3)ccc2n1Cc1ccc(Cl)cc1,46*,0,-8,10,1,13,14,-17,4
CC(C)CSc1nc(N2CCOCC2)c2c(c1C#N)CC(C)(C)SC2,0,-2,-4,2,-3,-27,/,/,/
C=CC[n+]1c(-c2ccc(OC)c(OC)c2)csc1NNC(=O)Nc1ccccc1,52*,-40,-6,10,-5,6,-3,48*,1
Cc1csc(SCC(=O)NC(=O)NCc2ccccc2)n1,183*,17,-1,0,2,-16,-10,15,6
O=c1cc(-c2cccc(F)c2)oc2ccccc12,41*,0,2,3,-2,3,-19,5,-14
CN(C)c1ncnc2c1ncn2[C@H]1CN(C2CCCC2)C[C@@H](CO)O1,-11,-1,1,-4,-4,19,/,/,/
CCOCCCNC(=O)/C(C#N)=C/c1ccc([N+](=O)[O-])o1,37*,12,-1,6,-13,25,18,-31,18
COc1cc(/C=N/NC(=O)c2cccc([N+](=O)[O-])c2)cc(OC)c1O,2,2,-1,4,23,1,/,/,/
